Reference: ChEMBL document CHEMBL1135910, “Beta-C-mannosides as selectin inhibitors” (J Med Chem, 2002)
pIC50: −log10 of the molar value.

Target: Alpha-1-acid glycoprotein 1 (Homo sapiens, UniProt P02763)
Assay: Ability to inhibit the binding of E-selectin to human recombinant AGP (alpha-1 acid glycoprotein) in a E-selectin assay
In short: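 ELISA read-out. Soluble E-selectin binding to human recombinant AGP bearing five sLex per molecule. Compounds screened at 5 mM, with percent inhibition recorded.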

Alpha-1-acid glycoprotein 1, sequence (P02763 whole entry): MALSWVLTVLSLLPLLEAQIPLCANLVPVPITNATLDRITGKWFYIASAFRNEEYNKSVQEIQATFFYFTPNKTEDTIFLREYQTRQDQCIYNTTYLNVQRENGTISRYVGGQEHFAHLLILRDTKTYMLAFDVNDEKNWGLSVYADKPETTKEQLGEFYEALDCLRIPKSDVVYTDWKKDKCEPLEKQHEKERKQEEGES

Row | Structure (SMILES) | Inhibition [%] | pIC50
1 | O=C(O)CC[C@H](NC(=O)CC1OC(CNC(=O)CC(=O)Nc2ccc(Cl)cc2Cl)C(O)C(O)C1O)C(=O)O (stereo not given in full) | 45 | 
2 | CC(=O)N[C@H]1[C@H]([C@H](O)[C@H](O)CO)O[C@@](O[C@H]2[C@@H](O)[C@@H](CO)O[C@@H](O[C@@H]([C@H](O[C@@H]3O[C@@H](C)[C@@H](O)[C@@H](O)[C@@H]3O)[C@H](C=O)NC(C)=O)[C@H](O)CO)[C@@H]2O)(C(=O)O)C[C@@H]1O [SIALYL LEWIS X] |  | 2.10
3 | CC(C)(C)c1ccc(COc2ccsc2C(=O)NCC2OC(CC(=O)N[C@@H](CCC(=O)O)C(=O)O)C(O)C(O)C2O)cc1 (stereo not given in full) | 43 | 
4 | C[C@@H](NC(=O)c1ccccc1C(=O)NCC1OC(CC(=O)N[C@@H](CCC(=O)O)C(=O)O)C(O)C(O)C1O)c1ccccc1 (stereo not given in full) |  | 2.30
5 | Cc1ccc(COc2ccsc2C(=O)NCC2OC(CC(=O)N[C@@H](CCC(=O)O)C(=O)O)C(O)C(O)C2O)cc1 (stereo not given in full) | 42 | 
